Data: ChEMBL document CHEMBL1142164, “Activities of naphthylisoquinoline alkaloids and synthetic analogs against Leishmania major” (Antimicrob Agents Chemother, 2007)

Experiments:
Leishmania major = test: Cytotoxicity against cloned virulent Leishmania major promastigotes MHOM/IL/81/FE/BN1 after 48 hrs; format: organism-based
In short: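 L. major promastigotes grown on blood agar at 26°C, 5% CO2, then washed in PBS and suspended at 1 × 10^8 cells/ml in complete Click RPMI 1640 (10% FCS, glutamine, HEPES pH 7.2, antibiotics, 2-mercaptoethanol), no phenol red. Exposed to increasing compound concentrations 24 h at 26°C, then Alamar Blue added. OD read 540/630 nm; 48 h OD versus untreated (100% growth) gave IC50 by linear interpolation. Duplicate wells, ≥2 experiments; DMSO ≤1% final.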

[1] = Cytotoxicity index, IC50 for J774.1 macrophages over IC50 for Leishmania major promastigotes; settings: mouse; for selectivity ratio: J774.1 macrophages, read-out: Ratio IC50
In short: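 Index is J774.1 IC50 divided by promastigote IC50, with both assays run in parallel. Promastigotes were incubated 24 h at 26°C with rising concentrations, and J774.1 cells 24 h at 37°C. Alamar Blue was then added. OD at 540/630 nm was read, and IC50 was interpolated linearly from the 48 h readings, with drug-free wells set as 100% growth.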

Mus musculus [2] = organism: Mus musculus; test: Cytotoxicity against J774.1 macrophages after 48 hrs; settings: J774.1, 48 h
In short: (§1)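 J774.1 cells, BALB/c peritoneal exudate cells (erythrocytes lysed in 10 mM NH4Cl), or BMDC (day-10 nonadherent cells from GM-CSF 200 U/ml cultures) were plated at 2 × 10^6 cells/ml in complete RPMI without phenol red. Cells were exposed to increasing concentrations for 24 h at 37°C in 5% CO2, then Alamar Blue was added. IC50 was taken by linear interpolation from the 48 h OD. Duplicate wells, at least two experiments.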

Mus musculus [3] = organism: Mus musculus; test: Cytotoxicity against BALB/c mouse peritoneal macrophages by Alamar blue method; format: functional; in short: as §1
[4] = Cytotoxicity against BALB/c mouse bone-marrow derived dendritic cells by Alamar blue method; format: cell-based; settings: Dendritic cell; in short: as §1
NIH3T3 = test: Cytotoxicity against mouse embryo NIH3T3 cells by Alamar blue method; format: cell-based
In short: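 NIH 3T3 fibroblasts were grown on gelatin and suspended at 2 × 10^6 cells/ml in DMEM. They were exposed to rising compound concentrations for 24 h at 37°C in 5% CO2, then Alamar Blue was added. IC50 was derived by linear interpolation of the 48 h OD. Duplicate wells per concentration; at least two experiments.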

## COc1cc(OC)c2c(C)[n+](-c3ccccc3)c(C)cc2c1.[O-][Cl+3]([O-])([O-])[O-]
Leishmania major
  IC50: 26.6 µM
[1]
  selectivity ratio: 1.47
Mus musculus [2]
  IC50: 39.2 µM

## COc1cc(OC)c2c(C)[n+](-c3ccccc3)c(C)cc2c1.[Cl-]
Leishmania major
  IC50: 47 µM
[1]
  Ratio IC50: < 1
Mus musculus [2]
  IC50: 43.7 µM

## COc1cc(OC)c2c(C)[n+](-c3cccc4ccccc34)c(C)cc2c1.[O-][Cl+3]([O-])([O-])[O-]
Mus musculus [3]
  IC50: 15.5 µM
[4]
  IC50: 27.4 µM
NIH3T3
  IC50: 15 µM
Leishmania major
  IC50: 2.91 µM
[1]
  selectivity ratio: 3.48
Mus musculus [2]
  IC50: 10.2 µM

## COc1cc2c(c(OC)c1)C(C)=[N+](c1ccc(OC)c3c(OC)cc(C)cc13)[C@@H](C)C2 [ANCISANCISTROCLADINIUM A]
Mus musculus [3]
  IC50: 41.7 µM
[4]
  IC50: 36 µM
Leishmania major
  IC50: 4.9 µM
[1]
  selectivity ratio: 6.48
Mus musculus [2]
  IC50: 31.8 µM

## COc1cc2c(c(OC)c1-c1c(C)cc3cccc(OC)c3c1O)C(C)=N[C@@H](C)C2 [ANCISTROCLADIDINE]
Leishmania major
  IC50: > 100 µM
Mus musculus [2]
  IC50: > 100 µM

## COc1cc2c(c(OC)c1)C(C)=[N+](c1ccc3cc(C)cc(OC)c3c1O)[C@@H](C)C2 [ANCISTROCLADINIUM B]
Mus musculus [3]
  IC50: 16.9 µM
[4]
  IC50: 20.1 µM
NIH3T3
  IC50: 10.6 µM
Leishmania major
  IC50: 1.24 µM
[1]
  selectivity ratio: 9.04
Mus musculus [2]
  IC50: 11.2 µM

## COc1cc(OC)c(-c2ccc(OC)c3c(OC)cc(C)cc23)c2c1C(C)=N[C@@H](C)C2 [ANCISTROEALAINE A]
Leishmania major
  IC50: > 100 µM
Mus musculus [2]
  IC50: > 100 µM

## COc1c2c(cc(O)c1-c1c(C)cc3cccc(OC)c3c1O)C[C@H](C)N=C2C [ANCISTROHEYNINE B]
Leishmania major
  IC50: 33 µM
[1]
  selectivity ratio: < 1
Mus musculus [2]
  IC50: 29.9 µM

## COc1cc(CO)c(-c2ccc3c(c2O)[C@@H](C)N[C@H](C)C3)c2cccc(O)c12 [DIONCOPELTINE A]
Leishmania major
  IC50: > 100 µM
Mus musculus [2]
  IC50: > 100 µM

## COc1ccc(-c2ccc3cc(C)nc(C)c3c2O)c2cc(C)cc(OC)c12 [DIONCOPHYLLEINE D]
Leishmania major
  IC50: > 100 µM
Mus musculus [2]
  IC50: > 100 µM

## COc1cccc2c(-c3ccc4c(c3O)[C@@H](C)N[C@H](C)C4)c(C)cc(OC)c12 [DIONCOPHYLLINE A]
Leishmania major
  IC50: 47 µM

## COc1cc(C)c(-c2ccc(O)c3c2C[C@@H](C)N[C@@H]3C)c2cccc(O)c12 [DIONCOPHYLLINE C]
Leishmania major
  IC50: 36.5 µM
[1]
  selectivity ratio: < 1
Mus musculus [2]
  IC50: 32.8 µM

## COc1cc(C)c(-c2ccc3cc(C)nc(C)c3c2O)c2cccc(O)c12 [ENT-DIONCOPHYLLEINE A]
Leishmania major
  IC50: 32.3 µM
